Here are results for 2 compounds from ChEMBL document CHEMBL1154414, “In vitro and in vivo activities of T-705 against arenavirus and bunyavirus infections” (Antimicrob Agents Chemother, 2007).

Active and inactive are the calls of the source. No cut-off for these calls is given here.

For orientation: CC50 means the concentration that lowers cell viability or growth by half.

In data set [1] the test system is Pichinde virus. Briefly: Antiviral activity against Pichinde virus An 4763 infected Syrian golden hamster assessed as mean day of death at 30 mg/kg, po twice daily for 7 days administered 4 hrs before viral-challenge. Format: functional.
Data set [2] deals with Punta Toro virus. Briefly: Antiviral activity against 500 PFU Punta Toro virus Adames infected C57BL/6 mouse assessed as mean viral titer per 0.1 g of liver at 30 mg/kg, po twice daily administered 4 hrs before viral challenge measured on day 3 of viral infection. The format is functional. The method in brief: (§1)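 Mice were infected subcutaneously with PTV and dosed by oral gavage twice daily; 5 per group (10 placebo) were killed on day 3 or 4. Liver homogenate or serum was serially diluted onto triplicate LLC-MK2 monolayers, and CPE was read 6–8 days later. 50% endpoints gave log10 CCID50 per 0.1 g liver or 0.1 ml serum. Detection range was 2.8–9.5; undetectable samples were assigned <2.8.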

The subject of data set [3] is Punta Toro virus. Briefly: Antiviral activity against Punta Toro virus Adames infected Syrian golden hamster assessed as mean day of death at 60 mg/kg, po twice daily for 6 days administered 4 hrs before viral challenge. Format: functional.
Data set [4] has as its system Punta Toro virus. Briefly: Antiviral activity against 500 PFU Punta Toro virus Adames infected C57BL/6 mouse assessed as mean serum ALT levels at 200 mg/kg, po twice daily administered 4 hrs before viral challenge measured on day 4 of viral infection. The format is functional. The method in brief: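 Subcutaneous PTV infection was followed by oral gavage twice daily with drug suspended in 0.4% CMC. Serum was collected from 5 sacrificed mice per group (10 placebo) on day 3 or 4. ALT activity was measured by kinetic assay, and sham-infected mice set the baselines.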

Data set [5] deals with Punta Toro virus. As to the kind of experiment: Antiviral activity against 500 PFU Punta Toro virus Adames infected C57BL/6 mouse assessed as mean viral titer per 0.1 mL of serum at 30 mg/kg, po twice daily administered 4 hrs before viral challenge measured on day 3 of viral infection. The format is functional. The method in brief: as §1
The subject of data set [6] is Punta Toro virus. As to the kind of experiment: Antiviral activity against 500 PFU Punta Toro virus Adames infected C57BL/6 mouse assessed as mean viral titer per 0.1 mL of serum at 10 mg/kg, po twice daily administered 4 hrs before viral challenge measured on day 3 of viral infection. Format: functional. The essentials: as §1
For data set [7], the system named is Punta Toro virus. Briefly: Antiviral activity against 500 PFU Punta Toro virus Adames infected C57BL/6 mouse assessed as survival at 100 mg/kg, po twice daily for 5 days administered 4 hrs before viral challenge. Format: functional, organism-based. Also noted: dose 100 mg/kg. The method in brief: (§2)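 PTV was inoculated subcutaneously into mice in groups of 15 (25–30 placebo). Dosing was by oral gavage twice daily for 5–7 days, with T-705 suspended in 0.4% CMC and ribavirin in saline. Remaining animals were observed 21–28 days for survival and day of death. Test doses had first been checked for tolerance in uninfected animals.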

For data set [8], the system named is Punta Toro virus. As to the kind of experiment: Antiviral activity against 500 PFU Punta Toro virus Adames infected C57BL/6 mouse assessed as mean viral titer per 0.1 g of liver at 200 mg/kg, po twice daily administered 4 hrs before viral challenge measured on day 4 of viral infection. Format: functional. The method in brief:
as §1

The test system of data set [9] is Punta Toro virus. As to the kind of experiment: Antiviral activity against Punta Toro virus Adames infected Syrian golden hamster assessed as survival at 15 mg/kg, po twice daily for 6 days administered 4 hrs before viral challenge. The format is functional.
Data set [10] concerns Punta Toro virus. As to the kind of experiment: Antiviral activity against 500 PFU Punta Toro virus Adames infected C57BL/6 mouse assessed as mean day of death at 25 mg/kg, po twice daily for 5 days administered 4 hrs before viral challenge. The format is functional. The method in brief: (§3)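 Groups of 15 mice (25–30 placebo) were inoculated subcutaneously with PTV. Drug in 0.4% carboxymethylcellulose was given by oral gavage twice daily.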

The subject of data set [11] is Punta Toro virus. Briefly: Antiviral activity against 500 PFU Punta Toro virus Adames infected C57BL/6 mouse assessed as animals with detectable virus level in liver at 75 mg/kg, po twice daily administered 4 hrs before viral challenge measured on day 4 of viral infection. Format: functional. The essentials: (§4)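 T-705 was suspended in 0.4% carboxymethylcellulose and given by oral gavage twice daily. Mice were infected subcutaneously with PTV. Five mice per group (10 placebo) were sacrificed on day 3 or 4. Liver homogenate or serum was serially diluted onto triplicate LLC-MK2 monolayers, and CPE was read at 6–8 days. The detection limit was 2.8 log10 CCID50 per 0.1 g liver or 0.1 ml serum.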

Data set [12] relates to Punta Toro virus. Briefly: Antiviral activity against 500 PFU Punta Toro virus Adames infected C57BL/6 mouse assessed as mean day of death at 200 mg/kg, po twice daily for 5 days administered 4 hrs before viral challenge. Format: functional. The essentials:
as §3

Data set [13] has as its system Punta Toro virus. As to the kind of experiment: Antiviral activity against 500 PFU Punta Toro virus Adames infected C57BL/6 mouse assessed as animals with detectable virus level in liver at 30 mg/kg, po twice daily administered 4 hrs before viral challenge measured on day 3 of viral infection. Format: functional. The method in brief:
as §4

Data set [14] has as its system Punta Toro virus. As to the kind of experiment: Antiviral activity against 500 PFU Punta Toro virus Adames infected C57BL/6 mouse assessed as mean viral titer per 0.1 g of liver at 10 mg/kg, po twice daily administered 4 hrs before viral challenge measured on day 3 of viral infection. The format is functional. The essentials:
as §1

Data set [15] relates to Punta Toro virus. As to the kind of experiment: Antiviral activity against 500 PFU Punta Toro virus Adames infected C57BL/6 mouse assessed as survival at 75 mg/kg, po twice daily for 5 days administered 4 hrs before viral challenge. The format is functional, organism-based. The arrangement: dose 75 mg/kg. The method in brief:
as §2

Data set [16] relates to Punta Toro virus. Briefly: Antiviral activity against Punta Toro virus Adames infected Syrian golden hamster assessed as animals with detectable virus level in liver at 60 mg/kg, po twice daily administered 4 hrs before viral challenge measured on day 4 of viral infection. The format is functional.
In data set [17] the test system is Punta Toro virus. As to the kind of experiment: Antiviral activity against 500 PFU Punta Toro virus Adames infected C57BL/6 mouse assessed as mean viral titer per 0.1 g of liver at 5 mg/kg, po twice daily administered 4 hrs before viral challenge measured on day 3 of viral infection. The format is functional. The essentials: as §1
Data set [18] relates to Punta Toro virus. Briefly: Antiviral activity against 500 PFU Punta Toro virus Adames infected C57BL/6 mouse assessed as animals with detectable virus level in serum at 10 mg/kg, po twice daily administered 24 hrs post viral challenge measured on day 3 of viral infection. The format is functional. The essentials:
as §4

Data set [19] concerns Punta Toro virus. As to the kind of experiment: Antiviral activity against 500 PFU Punta Toro virus Adames infected C57BL/6 mouse assessed as mean viral titer per 0.1 g of liver at 50 mg/kg, po administered 4 hrs before viral challenge measured on day 4 of viral infection. Format: functional. The essentials:
as §1

For data set [20], the system named is Punta Toro virus. As to the kind of experiment: Antiviral activity against 500 PFU Punta Toro virus Adames infected C57BL/6 mouse assessed as mean viral titer per 0.1 g of liver at 75 mg/kg, po administered 4 hrs before viral challenge measured on day 4 of viral infection. Format: functional. The essentials: as §1
Data set [21] has as its system Punta Toro virus. As to the kind of experiment: Antiviral activity against 500 PFU Punta Toro virus Adames infected C57BL/6 mouse assessed as mean serum ALT levels at 75 mg/kg, po twice daily administered 4 hrs before viral challenge measured on day 4 of viral infection. Format: functional. The essentials: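 C57BL/6 mice received subcutaneous PTV, then oral gavage twice daily for 5–7 days. T-705 was given in 0.4% CMC and ribavirin in saline. Five mice per group (10 placebo) were killed on day 3 or 4, and serum was collected. ALT activity was measured by kinetic assay. Three sham-infected mice set baselines.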

In data set [22] the test system is Pichinde virus. Briefly: Antiviral activity against Pichinde virus An 4763 infected Syrian golden hamster assessed as survival at 50 mg/kg, po twice daily for 7 days administered 24 hrs post viral-challenge. The format is functional, organism-based. The arrangement: dose 50 mg/kg.
Data set [23] in a line: Cytotoxicity against african green monkey Vero cells after 7 to 8 days by neutral-red dye uptake assay. Format: cell-based. The conditions noted are these: chlorocebus sabaeus. The method in brief:
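Subconfluent (50-70%) Vero cells received half-log drug dilutions without virus and were held at 37°C, 5% CO2 for 7-8 days. Cells were stained with 0.034% neutral red for 2 h, and the dye was extracted 30 min in ethanol with Sorenson's citrate buffer. Absorbance was read at 540 nm as % of untreated controls. CC50 was derived by regression.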

For the compound `NC(=O)c1nc(F)cnc1O` [FAVIPIRAVIR], the Activity with Pichinde virus [1] is 12.5 days; with Punta Toro virus [3], 6 days; in the data set on Punta Toro virus [4], 37 IU/L; in the data set with Punta Toro virus [10] it was more than 21 days; in the data set with Punta Toro virus [11], 0%; in the data set on Punta Toro virus [12], 8 days. In addition, the Activity was 0% in the data set on Punta Toro virus [13], 20% with Punta Toro virus [16] and 100% with Punta Toro virus [18]. The log10CCID50 in the data set with Punta Toro virus [2] is given as less than 2.8; in the data set on Punta Toro virus [5] it was less than 5.2; in the data set with Punta Toro virus [6], 6.2; in the data set with Punta Toro virus [8], less than 2.8; in the data set with Punta Toro virus [14], less than 2.8; in the data set with Punta Toro virus [17], less than 2.8. Moreover, the log10CCID50 in the data set with Punta Toro virus [19] and with Punta Toro virus [20] was less than 2.8 each time. Further, the result with Punta Toro virus [7] and with Punta Toro virus [15] was Active. Also, the survival at 15 mg/kg in the data set on Punta Toro virus [9] was found to be 50%.
For `NC(=O)c1ncn([C@@H]2O[C@H](CO)[C@@H](O)[C@H]2O)n1` [RIBAVIRIN], the Activity in the data set on Punta Toro virus [21] came to 38 IU/L. Moreover, in the data set on Pichinde virus [22], the result was Active. For the same compound, in data set [23], half-maximal cytotoxicity (CC50) was put at 156 µM.
